Data as given in ChEMBL document CHEMBL1135573, “New stereocontrolled synthesis and biological evaluation of 5-(1'-hydroxyalkyl)-3-methylidenetetrahydro-2-furanones as potential cytotoxic agents” (J Med Chem, 2002).
pIC50: −log10 of the molar value.

How the values were obtained:
HL-60 = assay: Compound was evaluated for in vitro cytotoxic activity against human HL-60 leukemia cell line; assay type: functional, cell-based
L1210 = assay: Compound was evaluated for in vitro cytotoxic activity against mouse L-1210 leukemia cell line; assay type: functional, cell-based
[1] = Partition coefficient (logP); assay type: physicochemical; details: octanol/water
Procedure, shortened: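 log P (1-octanol/water) computed with a standard software package. For one analogue it was also measured by a spectrophotometric method.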

CARBOPLATIN
pIC50 (HL-60; hl-60): 5.54 | pIC50 (L1210; l1210): 5.01

C=C1C[C@H]([C@@H](C)O)OC1=O
pIC50 (HL-60; Homo sapiens, HL-60): 4.33 | logP [1]: 0.55 | pIC50 (L1210; Mus musculus, L1210): 4.71

C=C1C[C@H]([C@H](O)c2ccccc2)OC1=O
pIC50 (HL-60; Homo sapiens, HL-60): 4.44 | logP [1]: 1.8 | pIC50 (L1210; Mus musculus, L1210): 5.16 | pIC50 (L1210; l1210): 5.10

C=C1C[C@H]([C@H](O)CCC)OC1=O
pIC50 (HL-60; Homo sapiens, HL-60): 4.28 | logP [1]: 1.59 | pIC50 (L1210; Mus musculus, L1210): 4.73

C=C1C[C@](C)(CO)OC1=O
pIC50 (HL-60; Homo sapiens, HL-60): 4.29 | logP [1]: 0.44 | pIC50 (L1210; Mus musculus, L1210): 4.57

C=C1C[C@H]([C@@H](O)CCC)OC1=O
pIC50 (HL-60; Homo sapiens, HL-60): 4.28 | pIC50 (L1210; Mus musculus, L1210): 4.77

C=C1C[C@H]([C@H](C)O)OC1=O
pIC50 (HL-60; Homo sapiens, HL-60): 4.33 | pIC50 (L1210; Mus musculus, L1210): 4.76

C=C1C[C@H]([C@@H](O)c2ccccc2)OC1=O
pIC50 (HL-60; Homo sapiens, HL-60): 4.39 | pIC50 (L1210; Mus musculus, L1210): 5.12
